# Source: PubChem (The Scripps Research Institute Molecular Screening Center)
# PAFAH1B2 FP inh – blocks human PAF acetylhydrolase 1b catalytic subunit 2 | hit rate 1.2% among 340,000 | recombinant PAFAH1B2, FP-rhodamine activity probe, fluorescence polarization | AID 492953 | P68402 | inhibition, % at 3.39 µM;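 active means inhibition above the mean of all tested compounds plus 3 SD, cut at about 24% in these data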;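 further: 0% = enzyme with DMSO and 100% = wells lacking PAFAH1B2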
# ASAP1 GAP inh – ASAP1 ArfGAP inhibition. AID 624377. Q9ULH1. ASAP1-stimulated ARF1 GTP hydrolysis, GDP FP detection. inhibition, % at 16.5 µM. hit rate 0.19% among 360,000; in the data active means inhibition above about 25%;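 further: 0% = vehicle with enzyme and substrate and 100% = no enzyme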
# pPAFAH FP inh – pPAFAH (human) enzyme inhibition. Q13093. recombinant pPAFAH, FP-rhodamine probe fluorescence polarization. inhibition, % at 3.39 µM. hit rate 1.5% among 330,000. AID 463082;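 active means inhibition above the mean inhibition across the screen plus 3 SD, cut at about 25% in these data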;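 further: inhibitors block binding of the rhodamine activity-based probe so polarization drops; 0% = enzyme with DMSO and 100% = wells lacking pPAFAH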
# ARFGAP1 inhibitor – rat ARFGAP1 inhibition. inhibition, % at 16.5 µM. Arfgap1-stimulated ARF1 GTP hydrolysis, GDP FP detection. AID 651572. Q62848. hit rate 0.26% among 360,000;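 active means inhibition above a per-plate limit, mean inhibition of low control wells plus 3 SD, cut at about 25% in these data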;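 further: 0% = DMSO wells with enzyme and 100% = wells lacking Arfgap1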
#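 System: truncated rat Arfgap1 GAP domain / Medium: HEPES-based buffer, pH 7.5 / Also added: N-terminally truncated human ARF1-GTP substrate / Incubation: enzyme reaction 120 min at 25 °C after 20 min preincubation / Measured by: FP of antibody-bound GDP Alexa 633 tracer, ex 620/em 688 nm / Replicates: singlicate, each compound tested once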
# PAFAH1B3 FP inh – PAFAH1B3 (human) inhibition | Q15102 | recombinant PAFAH1B3, FP-rhodamine probe, fluorescence polarization | inhibition, % at 3.39 µM | hit rate 0.28% among 340,000 | AID 492972;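 active means inhibition above the screen-wide average of all tested compounds plus 3 SD, cut at about 25% in these data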;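 further: 0% = enzyme with DMSO only and 100% = wells lacking PAFAH1B3 protein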
# Target sequence (Q15102 whole entry, looked up): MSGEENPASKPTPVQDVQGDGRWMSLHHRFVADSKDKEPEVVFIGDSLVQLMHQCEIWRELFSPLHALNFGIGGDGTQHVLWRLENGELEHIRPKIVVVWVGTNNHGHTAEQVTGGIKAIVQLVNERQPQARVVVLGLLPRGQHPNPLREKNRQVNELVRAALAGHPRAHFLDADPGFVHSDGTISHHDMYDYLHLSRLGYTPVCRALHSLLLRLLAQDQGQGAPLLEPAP
# PAFAH2 FP inh – inhibitors of human PAFAH2. Q99487. recombinant PAFAH2, FP-rhodamine activity probe, fluorescence polarization. inhibition, % at 3.39 µM. hit rate 0.99% among 340,000. AID 492956;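 active means inhibition above the mean over all tested compounds plus 3 SD, cut at about 30% in these data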;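 further: inhibitors block probe labeling of enzyme so polarization drops; 0% = enzyme with DMSO and 100% = wells lacking PAFAH2 protein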
# ARFGAP1 confirm – rat ARFGAP1 inhibition, confirmed | shares compounds with ARFGAP1 inhibitor | ARFGAP1-stimulated ARF1 GTP hydrolysis, GDP tracer FP | inhibition, % at 16.5 µM | hit rate 30% among 890 | AID 651608;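 active means average inhibition over triplicates above the hit cutoff set in the earlier primary screen, cut at about 25% in these data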;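 further: 0% = Arfgap1 plus ARF1-GTP with DMSO and 100% = wells lacking Arfgap1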
# Target sequence (Q62848 whole entry, looked up): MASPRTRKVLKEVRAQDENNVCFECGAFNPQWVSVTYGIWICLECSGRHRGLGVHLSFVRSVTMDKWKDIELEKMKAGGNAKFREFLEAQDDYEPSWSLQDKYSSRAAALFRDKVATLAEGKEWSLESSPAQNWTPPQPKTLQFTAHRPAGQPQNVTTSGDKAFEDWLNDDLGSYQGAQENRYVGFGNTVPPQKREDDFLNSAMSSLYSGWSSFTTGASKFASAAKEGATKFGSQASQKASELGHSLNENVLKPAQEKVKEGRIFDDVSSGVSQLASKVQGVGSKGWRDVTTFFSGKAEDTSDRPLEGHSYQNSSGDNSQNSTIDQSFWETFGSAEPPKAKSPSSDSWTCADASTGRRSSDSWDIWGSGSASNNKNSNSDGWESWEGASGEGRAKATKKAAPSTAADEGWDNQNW
# * marks the source's active call; other numbers are inactive results; / = not tested or not shown; + = active, no number. Rows were chosen to be rich in hits. Some 2.7% of all compounds tested hit in one or more screens of this group.
SMILES,PAFAH1B2 FP inh,ASAP1 GAP inh,pPAFAH FP inh,ARFGAP1 inhibitor,PAFAH1B3 FP inh,PAFAH2 FP inh,ARFGAP1 confirm
CCOc1ncccc1C(=O)OCC(=O)Nc1ccc(C(N)=O)cc1,1.8,7.8,0.7,2.4,4.1,3.6,/
CCC(=O)Nc1ccc(NC(=O)CSc2nnnn2-c2ccc3c(c2)OCCO3)cc1,6.0,8.4,3.8,33.1*,2.4,-3.9,41.6*
CCOc1ccc(-c2cc(C(=O)NCc3cc(OC)cc(OC)c3)[nH]n2)c(C)c1,/,-1.0,/,24.6,/,/,/
Cc1ccccc1S(=O)(=O)N1C[C@H]2CON(C)[C@H]2C[C@H]1c1cccc(Oc2ccccc2)c1,5.7,0.3,/,3.7,-3.3,-6.4,/
CN1CCN(C(=O)c2ccc(-c3ccc(F)c(F)c3)c3ccoc23)CC1,/,11.9,/,3.6,/,/,/
O=C(Cn1c2ccc(F)cc2c2nc3n(c(=O)c21)CCS3)Nc1ccc(Cl)cc1F,-4.2,20.1,-2.9,41.6*,-7.8,-5.1,56.8*
O=C1c2ccccc2C(=O)N1CCCc1c[nH]c2ccc(Cl)cc12,-6.7,1.9,14.9,32.9*,-0.9,-5.5,15.2
CCSCCOC(=O)C1=C(C)NC(=O)NC1c1cccc(OC)c1OC (stereo not drawn),-0.9,1.4,5.3,26.2*,-1.3,3.1,1.0
CN(C)S(=O)(=O)c1cccc(COC(=O)c2ccc(Cl)cc2O)c1,3.7,11.9,10.5,-0.4,0.1,2.0,/
Cc1cc(C)n2nc(SC(C)C(=O)N3CC(C)OC(C)C3)nc2n1 (stereo not drawn),3.1,-4.8,-1.2,-6.5,13.0,2.5,/
N#CCCn1cc(/C=N/NC(N)=S)c(-c2ccc(-c3ccccc3)cc2)n1,-2.9,-3.2,11.7,27.3*,1.8,-4.2,25.7*
O=C(CCNC(=O)c1ccc(Br)cc1)Nc1nc2ccccc2[nH]1,-1.6,-6.0,/,13.3,-1.1,-3.7,/
CCOC(=O)Cc1cc(=O)c2cc(C)ccc2[nH]1,7.7,1.4,9.4,39.0*,3.5,11.4,-2.8
O=C1CCN(Cl)C(=O)N1Cl,/,7.5,/,25.9*,/,/,1.5
O=C(/C=C/c1ccc(Cl)cc1)NC(=S)Nc1ccc(NC(=O)c2ccco2)cc1,-25.1,21.9,-17.0,86.2*,-76.7,-87.1,110.0*
O=C(O)c1ccc(CNC(=O)c2ccccc2NC(=O)c2cccc([N+](=O)[O-])c2)cc1,-0.2,-9.3,5.0,8.0,1.6,-6.1,/
COC(=O)[C@]12C[C@H](CC(=O)NCc3ccc(C)o3)C(=O)N(Cc3ccccc3)C1=C[C@H](C(C)(C)C)O[C@@H]2C,/,0.2,/,-0.9,/,/,/
COc1cc2ccc(C(C)=NNC(N)=S)cc2cc1OC,/,7.6,/,-5.5,/,/,/
O=C(NCc1ccncc1)Nc1ccc(Cc2ccc(NC(=O)NCc3ccncc3)cc2)cc1,/,-1.8,/,27.1*,/,/,56.5*
Cn1nc(-c2ccc(C(=O)Nc3cccnc3)cc2)c2ccccc2c1=O,0.8,-2.4,1.1,24.6*,2.4,-2.3,0.7
O=C(O)CCCCN1C(=O)C=CC1=O,/,4.3,/,-1.5,/,/,/
CCOCCn1c(=O)c2c(nc3n2CCCN3CCc2ccccc2)n(C)c1=O,3.2,-6.9,4.2,13.2,-3.0,-7.9,/
COc1cccc(CNC(=O)[C@H]2CCCN2C(=O)[C@H]2CCCN2C(=O)c2ccc(C)c(C)c2)c1,/,2.4,/,-7.6,/,/,/
CC(C)c1cccc(C(C)C)c1NC(=O)OC1CCCCC1,/,-11.0,/,28.4*,/,/,4.5
O=C(Cc1c[nH]c2ccccc12)Nc1ccc(Nc2cccnc2)c(-c2ccc(Oc3ccccc3)cc2)c1,/,6.4,/,17.4,/,/,/
SMILES,PAFAH1B2 FP inh,ASAP1 GAP inh,pPAFAH FP inh,ARFGAP1 inhibitor,PAFAH1B3 FP inh,PAFAH2 FP inh,ARFGAP1 confirm
COc1ccc(-c2nc(CS(=O)(=O)CC(=O)Nc3cccc(C(C)=O)c3)c(C)o2)cc1,0.3,15.8,4.4,26.5*,4.0,-5.6,12.1
Cc1c(C=O)c(Cl)n(C)c(=O)c1C#N,1.2,20.0,10.5,28.4*,-1.8,0.2,4.9
CC(=O)Oc1ccc2ccc3ccc(C(C)=O)cc3c2c1,5.5,-2.6,/,-1.0,2.5,3.6,/
CCNC(=O)NC(=O)C(C)Sc1nc2cc(C(=O)OC)ccc2c(=O)n1-c1ccccc1 (stereo not drawn),3.7,-1.4,0.0,26.6*,3.0,-2.2,5.9
Cc1cccnc1Nc1nc(-c2ccc(O)cc2O)cs1,6.6,21.1,1.9,33.7*,8.2,-1.3,17.6
COC(=O)[C@]12C[C@H](CC(=O)NCc3ccccc3)C(=O)N(Cc3ccccc3)C1=C[C@H](C(C)(C)C)O[C@@H]2C,/,1.4,/,1.7,/,/,/
Cc1cccc([N+](=O)[O-])c1NC(=O)COC(=O)C1CC2CCCC(C1)C2=O (stereo not drawn),3.2,-3.2,3.3,13.4,5.8,9.2,/
C1CCC(c2nn3c(-c4n[nH]c5c4CCC5)nnc3s2)CC1,-1.4,0.0,9.5,5.6,-0.5,9.7,/
CC[C@H](CO)Oc1cc(NCc2cccc(N)c2)c2ncn(C(C)C)c2c1,/,3.2,/,27.4*,/,/,2.7
Cc1cccc(NC(=O)C2(c3cccs3)CCOCC2)c1,3.5,-12.3,1.3,34.8*,1.1,10.3,4.3
CCN(CC)CCNC(=O)c1ccc(NC(=O)c2cc(-c3ccco3)nc3ccccc23)cc1,0.0,4.4,2.8,25.5*,8.0,0.2,1.1
CCOC(=O)[C@]12CCCC=C1N(Cc1ccc3c(c1)OCO3)C(=O)[C@H](CC(=O)N1CCCC1)C2,/,-10.2,/,4.0,/,/,/
COc1ccc(C(=O)N[C@H](C(=O)Nc2ccc(S(=O)(=O)N3CCOCC3)cc2)C(C)C)cc1,4.2,7.7,1.8,25.1*,7.0,-0.4,2.9
CC1(C)CN(c2ccccc2)C(=O)[C@H]1CC(=O)Nc1ccccc1,/,-7.5,/,-23.0,/,/,/
CC(C)C[C@H]1CN(CCCC[C@H]2CNC(=O)C(=O)N2CC2CCCCC2)C(=O)C(=O)N1CCc1ccccc1,/,-13.7,/,30.1*,/,/,3.3
Cc1ccc(S(=O)(=O)NCCC(=O)Nc2cccc(S(=O)(=O)N3CCCC3)c2)cc1C,-2.5,-2.5,-1.4,33.9*,1.2,-1.8,2.5
O=C(CCNC(=O)c1ccccc1Cl)Nc1ccc(S(=O)(=O)Nc2ncccn2)cc1,0.1,0.2,-3.1,-0.4,-1.8,4.3,/
